Reference: ChEMBL document CHEMBL1145150, “Synthesis and biological activity of nitronyl nitroxide containing peptides” (J Med Chem, 2005)
One block for each molecule: values may come before it. Residues, ends and D or L forms follow the SMILES beside them. *: point of attachment. X1 = CC1(C)N(O)C(c2ccc(OCC(=O)*)cc2)=[N+]([O-])C1(C)C

Tests used:
PC-12 [1] = assay: Free radical scavenging activity of compound (25 uM) evaluated against hydrogen peroxide in PC12 cells; assay type: functional, cell-based; conditions: Rattus norvegicus
In short: (§1)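 PC12 cells were grown in DMEM with 10% heat-inactivated horse serum, 5% FBS and 1.0 mM pyruvate at 37 °C and 5% CO₂. Cells were seeded at 20 000/well on poly-L-lysine and attached 24 h, then pretreated 1 h with 12.5–200 µM compound. Insults were: NO, 2 mM nitroprusside for 2 h, then 14 h in fresh medium; H₂O₂, 1 mM for 1 h; OH, 1 mM H₂O₂/30 µM Fe(II) for 1 h. Survival was read by MTT.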

Rattus norvegicus [2] = assay: Thrombolytic activity (15.0 umol/kg) expressed as the reduction of thrombus mass determined in male wistar rats; assay type: functional
In short: (§2)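 Male Wistar rats (200–300 g) were anesthetized with pentobarbital sodium (80.0 mg/kg i.p.). A steel helix was left for 15 min in 1.0 mL of carotid blood, then weighed. It was placed in a heparin-filled (50 IU/mL) polyethylene shunt into the left jugular vein. Heparin and then the test agent were injected through the shunt. Blood circulated 90 min, the helix was reweighed, and thrombus mass reduction was recorded (ANOVA).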

Rattus norvegicus [3] = assay: Thrombolytic activity (10.0 umol/kg) expressed as the reduction of thrombus mass determined in male wistar rats; assay type: functional; in short: as §2
Oryctolagus cuniculus [4] = organism: Oryctolagus cuniculus; assay: Effect (1.1 ug) on euglobulin clot lysis time determined using rabbit euglobulin; assay type: functional
In short: (§3)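 Rabbit plasma was diluted 1:20 in distilled water and precipitated at pH 5.7 with 0.25% acetic acid for 30 min at 4 °C. It was spun at 2000g for 15 min, and the euglobulin pellet was resuspended to the original plasma volume in 50 mM sodium barbiturate buffer (pH 7.8; 1.66 mM CaCl₂, 0.68 mM MgCl₂, 93.96 mM NaCl). Saline, urokinase or test agent was added to the clots, and time to clot lysis was read in a microplate.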

Rattus norvegicus [5] = organism: Rattus norvegicus; assay: Concentration of compound (1 umol/L) required to inhibit acetylcholine-induced vasorelaxation of rat aortic strip relative to control; assay type: functional, Aorta
Oryctolagus cuniculus [6] = organism: Oryctolagus cuniculus; assay: Effect (2.2 ug) on euglobulin clot lysis time determined using rabbit euglobulin; assay type: functional; in short: as §3
PC-12 [7] = assay: Free radical scavenging activity of compound (25 uM) evaluated against OH in PC12 cells; assay type: functional, cell-based; conditions: Rattus norvegicus; in short: as §1
Rattus norvegicus [8] = organism: Rattus norvegicus; assay: Concentration of compound (0.01 umol/L) required to inhibit acetylcholine-induced vasorelaxation of rat aortic strip relative to control; assay type: functional, Aorta
PC-12 [9] = assay: Free radical scavenging activity of compound (25 uM) evaluated against […] in PC12 cells; assay type: functional, cell-based; conditions: Rattus norvegicus
Rattus norvegicus [10] = assay: Thrombolytic activity (5.0 umol/kg) expressed as the reduction of thrombus mass determined in male wistar rats; assay type: functional; in short: as §2
Rattus norvegicus [11] = organism: Rattus norvegicus; assay: Concentration of compound (0.1 umol/L) required to inhibit acetylcholine-induced vasorelaxation of rat aortic strip relative to control; assay type: functional, Aorta
Oryctolagus cuniculus [12] = organism: Oryctolagus cuniculus; assay: Fibrinolytic activity (0.2 ug) determined in fibrinogen-agarose mixture coagulated with […] of thrombin; assay type: functional
In short: (§4)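 Plates were cast from equal volumes of 0.3% rabbit fibrinogen and 0.95% agarose, both in 50 mM sodium barbiturate buffer (pH 7.8), clotted with thrombin (100 IU/mL) and held 30 min at 4 °C. Wells 5 mm across were punched and loaded with 30 µL of saline, urokinase or test agent. Fibrinolysis was expressed as lysis area.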

Oryctolagus cuniculus [13] = organism: Oryctolagus cuniculus; assay: Effect (0.6 ug) on euglobulin clot lysis time determined using rabbit euglobulin; assay type: functional; in short: as §3
Oryctolagus cuniculus [14] = organism: Oryctolagus cuniculus; assay: Fibrinolytic activity (0.4 ug) determined in fibrinogen-agarose mixture coagulated with […] of thrombin; assay type: functional; in short: as §4
Oryctolagus cuniculus [15] = organism: Oryctolagus cuniculus; assay: Fibrinolytic activity (0.8 ug) determined in fibrinogen-agarose mixture coagulated with […] of thrombin; assay type: functional; in short: as §4
Oryctolagus cuniculus [16] = organism: Oryctolagus cuniculus; assay: Effect (1.4 ug) on euglobulin clot lysis time determined using rabbit euglobulin; assay type: functional; in short: as §3
Oryctolagus cuniculus [17] = organism: Oryctolagus cuniculus; assay: Fibrinolytic activity (1.4 ug) determined in fibrinogen-agarose mixture coagulated with […] of thrombin; assay type: functional; in short: as §4
Oryctolagus cuniculus [18] = organism: Oryctolagus cuniculus; assay: Effect (5 IU) on euglobulin clot lysis time determined using rabbit euglobulin; assay type: functional; in short: as §3
Rattus norvegicus [19] = assay: Thrombolytic activity (20 000 IU/kg) expressed as the reduction of thrombus mass determined in male wistar rats; assay type: functional, organism-based; in short: as §2
Oryctolagus cuniculus [20] = organism: Oryctolagus cuniculus; assay: Fibrinolytic activity (5 IU)) determined in fibrinogen-agarose mixture coagulated with […] of thrombin; assay type: functional; in short: as §4
Oryctolagus cuniculus [21] = organism: Oryctolagus cuniculus; assay: Fibrinolytic activity (0.7 ug) determined in fibrinogen-agarose mixture coagulated with […] of thrombin; assay type: functional; in short: as §4
PC-12 [22] = assay: Free radical scavenging activity of compound (50 uM) evaluated against hydrogen peroxide in PC12 cells; assay type: functional, cell-based; conditions: Rattus norvegicus; in short: as §1
Oryctolagus cuniculus [23] = organism: Oryctolagus cuniculus; assay: Effect (2.1 ug) on euglobulin clot lysis time determined using rabbit euglobulin; assay type: functional; in short: as §3
PC-12 [24] = assay: Free radical scavenging activity of compound (50 uM) evaluated against OH in PC12 cells; assay type: functional, cell-based; conditions: Rattus norvegicus; in short: as §1
PC-12 [25] = assay: Free radical scavenging activity of compound (50 uM) evaluated against […] in PC12 cells; assay type: functional, cell-based; conditions: Rattus norvegicus
Rattus norvegicus [26] = assay: Thrombolytic activity (10 umol/kg) expressed as the reduction of thrombus mass determined in male wistar rats; assay type: functional; in short: as §2
Oryctolagus cuniculus [27] = organism: Oryctolagus cuniculus; assay: Effect (2.3 ug) on euglobulin clot lysis time determined using rabbit euglobulin; assay type: functional; in short: as §3
PC-12 [28] = assay: Free radical scavenging activity of compound (200 uM) evaluated against hydrogen peroxide in PC12 cells; assay type: functional, cell-based; conditions: Rattus norvegicus; in short: as §1
PC-12 [29] = assay: Free radical scavenging activity of compound (200 uM) evaluated against […] in PC12 cells; assay type: functional, cell-based; conditions: Rattus norvegicus
PC-12 [30] = assay: Free radical scavenging activity of compound (200 uM) evaluated against OH in PC12 cells; assay type: functional, cell-based; conditions: Rattus norvegicus; in short: as §1
Rattus norvegicus [31] = assay: Thrombolytic activity (1 umol/kg) expressed as the reduction of thrombus mass determined in male wistar rats; assay type: functional; in short: as §2
Rattus norvegicus [32] = assay: Thrombolytic activity (5 umol/kg) expressed as the reduction of thrombus mass determined in male wistar rats; assay type: functional; in short: as §2
Oryctolagus cuniculus [33] = organism: Oryctolagus cuniculus; assay: Effect (1.3 ug) on euglobulin clot lysis time determined using rabbit euglobulin; assay type: functional; in short: as §3
Oryctolagus cuniculus [34] = organism: Oryctolagus cuniculus; assay: Fibrinolytic activity (1.3 ug) determined in fibrinogen-agarose mixture coagulated with […] of thrombin; assay type: functional; in short: as §4
PC-12 [35] = assay: Free radical scavenging activity of compound (12.5 uM) evaluated against OH in PC12 cells; assay type: functional, cell-based; conditions: Rattus norvegicus; in short: as §1
PC-12 [36] = assay: Free radical scavenging activity of compound (12.5 uM) evaluated against nitric oxide in PC12 cells; assay type: functional, cell-based; conditions: Rattus norvegicus; in short: as §1
Rattus norvegicus [37] = organism: Rattus norvegicus; assay: Concentration of compound (1 uM) required to inhibit acetylcholine-induced vasorelaxation of rat aortic strip relative to control; assay type: functional, Aorta
Oryctolagus cuniculus [38] = organism: Oryctolagus cuniculus; assay: Effect (0.8 ug) on euglobulin clot lysis time determined using rabbit euglobulin; assay type: functional; in short: as §3
PC-12 [39] = assay: Free radical scavenging activity of compound (12.5 uM) evaluated against hydrogen peroxide in PC12 cells; assay type: functional, cell-based; conditions: Rattus norvegicus; in short: as §1
Oryctolagus cuniculus [40] = organism: Oryctolagus cuniculus; assay: Effect (1.5 ug) on euglobulin clot lysis time determined using rabbit euglobulin; assay type: functional; in short: as §3
Oryctolagus cuniculus [41] = organism: Oryctolagus cuniculus; assay: Fibrinolytic activity (1.5 ug) determined in fibrinogen-agarose mixture coagulated with […] of thrombin; assay type: functional; in short: as §4

EC50 (PC-12 [1]): 28.1 µM
EC50 (PC-12 [7]): 98.1 µM
EC50 (PC-12 [9]): 89.1 µM
Molecule: C[C@H](NC(=O)COc1ccc(C2=[N+]([O-])C(C)(C)C(C)(C)N2O)cc1)C(=O)N[C@@H](CCCN=C(N)N)C(=O)N1CCC[C@H]1C(=O)N[C@@H](C)C(=O)N[C@@H](CCCCN)C(=O)O (X1-ARPAK-OH)
Reduction (Rattus norvegicus [2]): 26.88 mg
Reduction (Rattus norvegicus [3]): 19.91 mg
ECLT (Oryctolagus cuniculus [4]): 123.32 min
Inhibition (Rattus norvegicus [5]): 92.9%
ECLT (Oryctolagus cuniculus [6]): 104.12 min
Inhibition (Rattus norvegicus [8]): 66.8%
Reduction (Rattus norvegicus [10]): 16.27 mg
Inhibition (Rattus norvegicus [11]): 78.6%
Lysis area (Oryctolagus cuniculus [12]): 172.33 mm.mm
ECLT (Oryctolagus cuniculus [13]): 145.61 min
Lysis area (Oryctolagus cuniculus [14]): 194.54 mm.mm
Lysis area (Oryctolagus cuniculus [15]): 215.23 mm.mm

Molecule: C[C@H](N)C(=O)N[C@@H](CCCN=C(N)N)C(=O)N1CCC[C@H]1C(=O)N[C@@H](C)C(=O)N[C@@H](CCCCN)C(=O)O (H-ARPAK-OH)
Reduction (Rattus norvegicus [3]): 18.54 mg
ECLT (Oryctolagus cuniculus [16]): 96.38 min
Inhibition (Rattus norvegicus [5]): 9.5%
Lysis area (Oryctolagus cuniculus [17]): 212.78 mm.mm

Molecule: UROKINASE
ECLT (Oryctolagus cuniculus [18]): 126 min
Reduction (Rattus norvegicus [19]): 25.4 mg
Lysis area (Oryctolagus cuniculus [20]): 224 mm.mm

EC50 (PC-12 [22]): 25.4 µM
EC50 (PC-12 [24]): 95.4 µM
EC50 (PC-12 [25]): 92.3 µM
Molecule: C[C@H](NC(=O)[C@@H]1CCCN1C(=O)[C@H](CCCN=C(N)N)NC(=O)CNC(=O)COc1ccc(C2=[N+]([O-])C(C)(C)C(C)(C)N2O)cc1)C(=O)N[C@@H](CCCCN)C(=O)O (X1-GRPAK-OH)
Reduction (Rattus norvegicus [2]): 26.64 mg
Lysis area (Oryctolagus cuniculus [21]): 217.35 mm.mm
Reduction (Rattus norvegicus [3]): 19.7 mg
ECLT (Oryctolagus cuniculus [4]): 126.51 min
Inhibition (Rattus norvegicus [5]): 96%
Inhibition (Rattus norvegicus [8]): 69.3%
Reduction (Rattus norvegicus [10]): 16.34 mg
ECLT (Oryctolagus cuniculus [23]): 105.01 min
Inhibition (Rattus norvegicus [11]): 80.9%
Lysis area (Oryctolagus cuniculus [12]): 175.04 mm.mm
ECLT (Oryctolagus cuniculus [13]): 147.22 min
Lysis area (Oryctolagus cuniculus [14]): 196.87 mm.mm

EC50 (PC-12 [28]): 74.6 µM
EC50 (PC-12 [29]): 91.8 µM
EC50 (PC-12 [30]): 94.2 µM
Molecule: C[C@H](NC(=O)[C@@H]1CCCN1C(=O)[C@H](CCCN=C(N)N)NC(=O)[C@H](CCC(N)=O)NC(=O)COc1ccc(C2=[N+]([O-])C(C)(C)C(C)(C)N2O)cc1)C(=O)N[C@@H](CCCCN)C(=O)O (X1-QRPAK-OH)
ECLT (Oryctolagus cuniculus [4]): 117.96 min
Inhibition (Rattus norvegicus [5]): 95.6%
Reduction (Rattus norvegicus [26]): 28.85 mg
Inhibition (Rattus norvegicus [8]): 68.3%
Inhibition (Rattus norvegicus [11]): 80.1%
Lysis area (Oryctolagus cuniculus [12]): 195.38 mm.mm
ECLT (Oryctolagus cuniculus [27]): 100.09 min
ECLT (Oryctolagus cuniculus [13]): 136 min
Reduction (Rattus norvegicus [31]): 16.4 mg
Lysis area (Oryctolagus cuniculus [14]): 215.12 mm.mm
Lysis area (Oryctolagus cuniculus [15]): 230.15 mm.mm
Reduction (Rattus norvegicus [32]): 20.43 mg

Molecule: C[C@H](NC(=O)[C@@H]1CCCN1C(=O)[C@H](CCCN=C(N)N)NC(=O)CN)C(=O)N[C@@H](CCCCN)C(=O)O (H-GRPAK-OH)
Reduction (Rattus norvegicus [3]): 25.82 mg
Inhibition (Rattus norvegicus [5]): 9.2%
ECLT (Oryctolagus cuniculus [33]): 91.09 min
Lysis area (Oryctolagus cuniculus [34]): 230.54 mm.mm

EC50 (PC-12 [35]): 99.9 µM
EC50 (PC-12 [36]): 91.2 µM
EC50 (PC-12 [39]): 30.2 µM
Molecule: CC1(C)N(O)C(c2ccc(OCC(=O)O)cc2)=[N+]([O-])C1(C)C
Reduction (Rattus norvegicus [3]): 15.89 mg
Inhibition (Rattus norvegicus [37]): 99.2%
ECLT (Oryctolagus cuniculus [38]): 218.56 min
Lysis area (Oryctolagus cuniculus [15]): 23.96 mm.mm

Molecule: C[C@H](NC(=O)[C@@H]1CCCN1C(=O)[C@H](CCCN=C(N)N)NC(=O)[C@@H](N)CCC(N)=O)C(=O)N[C@@H](CCCCN)C(=O)O (H-QRPAK-OH)
ECLT (Oryctolagus cuniculus [40]): 93.01 min
Reduction (Rattus norvegicus [3]): 21.17 mg
Lysis area (Oryctolagus cuniculus [41]): 223.99 mm.mm
Inhibition (Rattus norvegicus [5]): 8.9%
